Common to all, as to type: functional
Test [1] addresses Norepinephrine transporter (Rattus norvegicus, UniProt Q9WTR4). Nature of the test: Inhibition of noradrenaline uptake in rat synaptosomal fraction. In a few lines: (§1)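 Synaptosomal uptake of DA, NE or 5-HT measured. The IC50 is in nM and is the mean of at least two determinations, each using five test concentrations in triplicate.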
Test [2] is filed under the species Mus musculus. Description: Antagonistic activity against tetrabenazine-induced ptosis in mice. An outline of the steps:
(§2)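 Mice dosed intraperitoneally; the result is reported as the ED50 in μmol/kg with a range in parentheses. Test compounds are racemates of >95% isomeric purity by TLC.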

The species named for test [3] is Mus musculus. Nature of the test: Antagonistic activity against 5-HTP induced potentiation in mice. An outline of the steps: as §2
Test [4] deals with Sodium-dependent dopamine transporter (Rattus norvegicus, UniProt P23977). Nature of the test: Inhibition of dopamine uptake in rat synaptosomal fraction.
Sequence of Sodium-dependent dopamine transporter (P23977 whole entry): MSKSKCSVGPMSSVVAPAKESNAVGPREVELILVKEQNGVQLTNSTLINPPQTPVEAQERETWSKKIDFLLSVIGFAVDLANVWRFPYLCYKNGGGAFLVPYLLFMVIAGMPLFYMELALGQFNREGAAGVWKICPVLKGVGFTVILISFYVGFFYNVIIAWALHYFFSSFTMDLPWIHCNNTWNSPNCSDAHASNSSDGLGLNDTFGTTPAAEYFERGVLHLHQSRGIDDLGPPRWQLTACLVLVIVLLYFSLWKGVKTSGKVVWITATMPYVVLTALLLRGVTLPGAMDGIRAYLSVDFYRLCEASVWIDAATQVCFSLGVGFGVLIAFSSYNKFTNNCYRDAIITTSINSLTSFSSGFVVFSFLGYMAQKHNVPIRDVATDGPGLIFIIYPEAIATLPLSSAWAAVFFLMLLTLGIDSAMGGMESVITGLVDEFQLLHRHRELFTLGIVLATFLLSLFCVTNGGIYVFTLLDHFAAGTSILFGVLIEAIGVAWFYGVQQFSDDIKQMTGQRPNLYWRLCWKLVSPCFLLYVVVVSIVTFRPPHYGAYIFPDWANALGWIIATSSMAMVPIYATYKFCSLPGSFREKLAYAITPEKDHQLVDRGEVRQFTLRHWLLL
Test [5] deals with Sodium-dependent serotonin transporter (Rattus norvegicus, UniProt P31652). Description: Inhibition of 5-HT uptake in rat synaptosomal fraction. In a few lines: as §1
Sequence of Sodium-dependent serotonin transporter (P31652 whole entry): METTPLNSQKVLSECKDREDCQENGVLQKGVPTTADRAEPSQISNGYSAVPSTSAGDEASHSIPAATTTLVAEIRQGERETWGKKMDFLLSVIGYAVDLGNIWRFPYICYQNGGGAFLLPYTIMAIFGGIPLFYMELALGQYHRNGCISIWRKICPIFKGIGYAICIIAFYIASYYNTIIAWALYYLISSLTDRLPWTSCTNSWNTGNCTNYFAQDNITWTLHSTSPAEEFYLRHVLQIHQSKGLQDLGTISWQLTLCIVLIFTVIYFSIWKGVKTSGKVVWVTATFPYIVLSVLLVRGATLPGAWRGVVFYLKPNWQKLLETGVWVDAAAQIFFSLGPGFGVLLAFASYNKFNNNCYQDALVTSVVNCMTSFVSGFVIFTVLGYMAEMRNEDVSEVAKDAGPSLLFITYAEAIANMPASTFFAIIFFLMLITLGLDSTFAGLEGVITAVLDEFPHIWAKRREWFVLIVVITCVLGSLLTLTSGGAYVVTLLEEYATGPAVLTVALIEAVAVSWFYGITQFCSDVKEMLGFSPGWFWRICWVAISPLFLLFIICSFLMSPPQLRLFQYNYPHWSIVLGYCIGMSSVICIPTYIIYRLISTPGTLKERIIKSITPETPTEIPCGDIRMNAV
Test [6] is filed under the species Mus musculus. Nature of the test: Compound was tested for antagonistic activity against 5-HTP-induced potentiation in mice. In a few lines: as §2
The species named for test [7] is Mus musculus. Nature of the test: Antagonistic activity against tetrabenazine-induced ptosis in mice. In a few lines: as §2

pIC50: −log10 of the molar value. Bounds are passed on as bounds.

Sequence of Norepinephrine transporter (Q9WTR4 whole entry): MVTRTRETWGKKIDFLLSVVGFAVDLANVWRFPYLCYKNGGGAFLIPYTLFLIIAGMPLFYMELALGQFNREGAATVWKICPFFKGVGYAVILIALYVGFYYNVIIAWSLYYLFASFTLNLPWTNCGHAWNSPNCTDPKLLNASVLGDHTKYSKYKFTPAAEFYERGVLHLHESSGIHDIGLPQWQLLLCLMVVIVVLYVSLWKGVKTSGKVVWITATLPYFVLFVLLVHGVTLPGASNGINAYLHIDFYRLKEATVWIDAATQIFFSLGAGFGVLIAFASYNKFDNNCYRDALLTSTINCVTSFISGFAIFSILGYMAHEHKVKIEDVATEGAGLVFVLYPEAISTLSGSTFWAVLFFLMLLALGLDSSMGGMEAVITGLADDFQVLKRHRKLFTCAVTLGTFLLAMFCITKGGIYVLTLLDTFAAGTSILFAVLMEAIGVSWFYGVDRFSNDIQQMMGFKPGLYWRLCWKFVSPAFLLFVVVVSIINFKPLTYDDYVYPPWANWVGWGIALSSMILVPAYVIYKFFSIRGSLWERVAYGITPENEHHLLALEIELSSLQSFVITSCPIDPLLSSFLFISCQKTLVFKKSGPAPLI

In general, pIC50 refers to −log10 of the IC50, conventionally taken in molar units. On to `CNC1CC(c2ccc(C(F)(F)F)cc2)c2ccccc21` (configuration not stated), for which the pIC50 in test [1] is 7.17; in test [4], 6.80; in test [5] it was 8.33. Further, the ED50 turned out to be 58 µmol/kg in the test filed under Mus musculus [2] (Mus musculus, read-out: ED50) and 45 µmol/kg in the test filed under Mus musculus [3].
Regarding `CNC1CC(c2ccc(Cl)c(Cl)c2)c2ccc(OC)cc21.Cl` (configuration not stated), the pIC50 in test [1] is 7.72; in test [4], 7.72; in test [5] it was 9.28. Further, the ED50 in the test listed under Mus musculus [6] came out at 2.9 µM/kg; in the test listed under Mus musculus [7] (Mus musculus, read-out: ED50), 14 µmol/kg.
For `COc1ccc2c(c1)C(N(C)C)CC2c1ccc(Cl)c(Cl)c1` (stereo in doubt; 79), the pIC50 in test [1] is 8.52; in test [4], 7.82; in test [5], 8.70. Further, the ED50 in the test filed under Mus musculus [6] (Mus musculus, read-out: ED50) turned out to be 7.4 µmol/kg; in the test filed under Mus musculus [7] (Mus musculus, read-out: ED50) it was 34 µmol/kg.
`OCCNC1CC(c2ccc(Cl)c(Cl)c2)c2ccccc21` (configuration not stated): the ED50 in the test filed under Mus musculus [6] (Mus musculus, read-out: ED50) is 171 µmol/kg; in the test listed under Mus musculus [2] (Mus musculus, read-out: ED50), more than 111 µmol/kg; in the test listed under Mus musculus [7] (Mus musculus, read-out: ED50), 75 µmol/kg; in the test listed under Mus musculus [3] it was more than 111 µmol/kg.
On to `CNC1CC(c2ccccc2)c2ccccc21` (configuration not stated), for which the pIC50 is 6.49 in test [1], 5.85 in test [4] and 6.68 in test [5]. In addition, the ED50 is more than 154 µmol/kg in the test filed under Mus musculus [2] (Mus musculus, read-out: ED50) and 211 µmol/kg in the test listed under Mus musculus [3].
For `CNCCCC1(c2ccccc2)SC(C)(C)c2ccccc21` (configuration not stated) the same measures were 9.10, 5.03, 6.07, 2.3 µmol/kg and more than 115 µmol/kg.
Regarding `COc1ccc2c(c1)C(N(C)C)CC2c1ccc(Cl)c(Cl)c1` (stereo in doubt; 53), the pIC50 in test [1] was 7.80; in test [4] it was 8.00; in test [5], 8.80. Also, the ED50 in the test filed under Mus musculus [6] came to 14 µM/kg; in the test filed under Mus musculus [7] it was 33 µM/kg.
For `CN(C)C1CC(c2ccc(Cl)c(Cl)c2)c2ccc(O)cc21` (configuration not stated), the pIC50 is 7.80 in test [1], 8.10 in test [4] and 9.43 in test [5]. Further, the ED50 in the test filed under Mus musculus [7] (Mus musculus, read-out: ED50) was 22 µmol/kg.
On to `CN1CCN(C2CC(c3ccc(Cl)c(Cl)c3)c3ccccc32)CC1` (stereo in doubt; 102), for which, in the test filed under Mus musculus [7], the ED50 came out at 100 µM/kg. Also, in test [4], the pIC50 is 8.36.
`CN1CCN(C2CC(c3ccc(Cl)c(Cl)c3)c3ccccc32)CC1` (stereo in doubt; 101): the ED50 came out at 97 µmol/kg in the test listed under Mus musculus [6] (Mus musculus, read-out: ED50) and 48 µM/kg in the test listed under Mus musculus [7]. For the same compound, the pIC50 in test [4] is 7.96.
`CN1CCN(C2CC(c3ccc(Cl)c(Cl)c3)c3ccccc32)CC1` (single isomer, unassigned; (-)) had an ED50 in the test filed under Mus musculus [7] of 26 µM/kg. For the same compound, the pIC50 in test [4] is 8.00.
For `CNC1CC(c2ccc(Cl)c(Cl)c2)c2ccc(OC)cc21` (configuration not stated), the pIC50 was 9.17 in test [1], 8.60 in test [4] and 9.21 in test [5]. Also, the ED50 in the test filed under Mus musculus [6] was 14 µM/kg; in the test listed under Mus musculus [7], 7 µM/kg.
For the compound `CNCCCC1(c2ccccc2)OC(C)(C)c2ccccc21` (configuration not stated) [TALOPRAM], the pIC50 in test [1] was 8.54; in test [4], 4.36; in test [5] it was 5.85. The ED50 in the test listed under Mus musculus [6] (Mus musculus, read-out: ED50) is 44 µmol/kg; in the test listed under Mus musculus [7] (Mus musculus, read-out: ED50), 1.2 µmol/kg.
In the case of `CNC1CC(c2ccc(Cl)c(Cl)c2)c2ccc(O)cc21` (stereo in doubt; 54), the pIC50 is 9.09 in test [1], 9.28 in test [4] and 8.60 in test [5]. Moreover, in the test listed under Mus musculus [7], the ED50 is 21 µM/kg.
Consider `CNC1CC(c2ccc(Cl)c(C(F)(F)F)c2)c2ccccc21` (configuration not stated), for which the pIC50 in test [1] was 7.60; in test [4], 5.46; in test [5], 8.38. Besides, the ED50 was more than 110 µmol/kg in the test filed under Mus musculus [2] (Mus musculus, read-out: ED50) and 55 µmol/kg in the test listed under Mus musculus [3].
Regarding `CN1CCN(C2CC(c3ccc(Cl)c(Cl)c3)c3ccccc32)CC1` (stereo in doubt; (-)-102), the ED50 in the test filed under Mus musculus [7] was determined as 69 µM/kg. In test [4], the pIC50 is 8.64.
For `CNC1CC(c2ccc(Cl)c(Cl)c2)c2ccc(O)cc21` (stereo in doubt; 80), the pIC50 was 8.20 in test [1], 8.39 in test [4] and 9.96 in test [5]. For the same compound, the ED50 in the test filed under Mus musculus [6] (Mus musculus, read-out: ED50) is 59 µmol/kg; in the test filed under Mus musculus [7] (Mus musculus, read-out: ED50), 15 µmol/kg.
`CNC1CC(c2ccc(Cl)cc2Cl)c2ccccc21.Cl` (stereo in doubt; 48): the pIC50 in test [1] was 7.82; in test [4], 6.29; in test [5], 9.04. The compound further yielded an ED50 in the test filed under Mus musculus [2] of 19 µmol/kg.
As for `CNC1CC(c2ccc(Br)cc2)c2ccccc21` (stereo in doubt; 36), the pIC50 in test [1] was 9.52; in test [4], 8.60; in test [5] it was 9.55. Moreover, in the test filed under Mus musculus [2] (Mus musculus, read-out: ED50), the ED50 was found to be 47 µmol/kg.
Take `CNC1CC(c2ccc(Cl)cc2Cl)c2ccccc21.Cl` (stereo in doubt; 74): the pIC50 in test [1] was 8.21; in test [4], 7.00; in test [5] it was 7.68. The compound further registered an ED50 in the test listed under Mus musculus [2] of 98 µmol/kg.
As to `CN(C)C1CC(c2cccc(Cl)c2)c2ccccc21.Cl` (stereo in doubt; 67), the pIC50 in test [1] is 9.11; in test [4], 7.27; in test [5], 8.59. The ED50 in the test listed under Mus musculus [2] turned out to be 85 µmol/kg.
Consider `CN(C)CCCC1(c2ccc(F)cc2)OCc2cc(C#N)ccc21` (configuration not stated) [CITALOPRAM], for which, in the test filed under Mus musculus [7] (Mus musculus, read-out: ED50), the ED50 is 51 µmol/kg.
`CNC1CC(c2ccc(Cl)c(Cl)c2)c2ccc(F)cc21.Cl` (stereo in doubt; 76): the pIC50 is 7.85 in test [1], 8.30 in test [4] and 9.12 in test [5]. Further, the ED50 in the test filed under Mus musculus [2] turned out to be 15 µmol/kg.

These data come from ChEMBL document CHEMBL1122866, “3-Phenyl-1-indanamines. Potential antidepressant activity and potent inhibition of dopamine, norepinephrine, and serotonin uptake” (J Med Chem, 1985).
